Experimental findings from paper PMC10403215 (Science Advances, 2023) are described below.

Test [1] concerns stationary phase S. aureus Newman cells. Description: Stationary-phase persister cell killing. In kind it is cell-based, Staphylococcus aureus. The note with it: 100× or 10× MIC.
Test [2] deals with S. aureus MRSA strain USA300. Description: Murine epicutaneous infection model. It counts as in vivo, BALB/c mice.
The test system of test [3] is S. aureus Newman. Nature of the test: MIC, broth microdilution. In kind it is cell-based. The note with it: Staphylococcus aureus.
For test [4], the system named is S. aureus RN4220 overexpressing putative target genes. Description: MIC against strains overexpressing putative target proteins. In kind it is cell-based, Staphylococcus aureus. The note with it: fig. S4A.
Test [5] relates to S. aureus Newman. In kind it is cell-based, Staphylococcus aureus. The settings on record: 40 mM, fig. S4C.
Test [6] relates to S. aureus Newman. Description: Time-killing assay, exponential culture. It counts as cell-based, Staphylococcus aureus. The settings on record: control experiment. The method, boiled down: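 Newman grown in LB at 37°C with shaking to OD600 0.4–0.6, then diluted to 1 × 10⁶ CFU/ml in LB containing various concentrations of test compound, with vancomycin as comparator. Incubated at 37°C with shaking. Serial dilutions plated on LB agar at set time points for CFU/ml. Duplicate, three independent experiments.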

Test [7] relates to MRSA USA300 preformed biofilm. Description: Preformed biofilm eradication, crystal violet. In kind it is cell-based, Staphylococcus aureus. The settings on record: control. The gist of the method:
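Eradication of preformed USA300 biofilms by test compound was quantified by crystal violet staining after washing. Three independent experiments, triplicate runs per concentration.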

The subject of test [8] is S. aureus MRSA strain USA300. Description: MIC, broth microdilution. It counts as cell-based. The note with it: Staphylococcus aureus. The gist of the method: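 CLSI M07-A10 broth microdilution with twofold serial dilutions of test compound in MH broth. Inoculum was cells grown in MH broth at 37°C with shaking to OD600 0.4–0.6, diluted to ~1 × 10⁵ CFU/ml final. Run in duplicate, three independent experiments.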

The test system of the next test is S. aureus USA300. Description: Transmission electron microscopy of cell structure. It counts as cell-based, Staphylococcus aureus. The settings on record: 0.5× MIC, cell lysis within 4 hours.

Values after ≈ are worked out from the molar mass of the structure shown.

On to `O=C(O)c1cn(C2CC2)c2cc(N3CCNCC3)c(F)cc2c1=O` [Cipro, ciprofloxacin], for which the tolerance of persisters entry in test [1] was “high level of tolerance”.

In the case of `COc1cccc(OC)c1C(=O)N[C@@H]1C(=O)N2[C@@H]1SC(C)(C)[C@@H]2C(=O)O` [Met, methicillin], the “killing effect compared to the vehicle control” value in [2] (3 mg kg^−1) is recorded as “no significant killing effect”.

`CC1(C)S[C@@H]2[C@H](NC(=O)Cc3ccccc3)C(=O)N2[C@H]1C(=O)O` [Pen, penicillin G] yielded an MIC against S. aureus Newman [3] of 0.125 µg/mL (≈ 0.374 µM). In addition, the tolerance of persisters entry in test [1] is listed as “high level of tolerance”. In test [4], the “effect of overexpression of each protein on sensitivity” value was “no effect”. Moreover, the “effect of sole addition of lysine or UDP-GlcNAc on susceptibility” value in the test with S. aureus Newman [5] is “did not affect”.

On to `CN[C@H](CC(C)C)C(=O)N[C@H]1C(=O)N[C@@H](CC(N)=O)C(=O)N[C@H]2C(=O)N[C@H]3C(=O)N[C@H](C(=O)N[C@H](C(=O)O)c4cc(O)cc(O)c4-c4cc3ccc4O)[C@H](O)c3ccc(c(Cl)c3)Oc3cc2cc(c3O[C@@H]2O[C@H](CO)[C@@H](O)[C@H](O)[C@H]2O[C@H]2C[C@](C)(N)[C@H](O)[C@H](C)O2)Oc2ccc(cc2Cl)[C@H]1O` [Van, vancomycin], for which the “killing speed compared with ChryA” value with S. aureus Newman [6] is “much slower killing”. The antibiofilm ability result in [7] is given as “no antibiofilm ability”.

For the compound `C[C@@H]1O[C@@H]1P(=O)(O)O` [fosfomycin], 4 µg/mL (≈ 29 µM) was the least that counted as inhibitory in test [8] (MIC). For the same compound, in the test on S. aureus USA300, the “cell wall integrity (TEM)” value is listed as “severely impaired”.

`CC(=O)O[C@H]1C[C@@]2(C)[C@@H](C[C@@H](O)[C@H]3[C@@]4(C)CC[C@@H](O)[C@@H](C)[C@@H]4CC[C@@]32C)/C1=C(\CCC=C(C)C)C(=O)O` [fusidic acid]: the MIC in test [8] was found to be 0.031 µg/mL (≈ 0.06 µM). The “effectiveness, ChryA versus fusidic acid” value in test [2] (bacterial colonization of wounds on Day 16, fig. S3) is on record as “less effectiveness compared to the low dose of ChryA”.
